Measurements from ChEMBL document CHEMBL4393678, “Novel Tetrahydroquinazolinamines as Selective Histamine 3 Receptor Antagonists for the Treatment of Obesity” (J Med Chem, 2019).
The source made the active and inactive calls. The calls are words filed in the database; no cut-off is given here.

Experiments:
[1] = Half life in C57BL/6J mouse brain at 20 mg/kg, po by LC-MS/MS analysis; assay type: ADME, organism-based
Summary of the method: (§1)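 Male C57BL/6J mice (6-8 weeks, 20 ± 5 g) fasted overnight (12-16 h) got a single 20 mg/kg oral dose as 2.5 mg/mL suspension in 1% w/v gum acacia; n=5 per time point. Serum and brain (PBS homogenate 1:6 w/v) sampled up to 24 h. Parent and demethylated metabolite quantified by LC-MS/MS after liquid-liquid extraction (C18, MRM, phenacetin internal standard; linear 0.25-200 ng/mL). Two-compartment open model fit.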

[2] = molecular target: D(2) dopamine receptor (Homo sapiens) (UniProt P14416); experiment: Agonist activity at Gi-coupled D2 receptor (unknown origin) expressed in HEK293T cells assessed as inhibition of forskolin-stimulated cAMP accumulation preincubated for 10 to 15 followed by forskolin-stimulation by Glo-sensor assay; assay type: functional, cell-based
Chain of D(2) dopamine receptor (Homo sapiens) (P14416 whole entry): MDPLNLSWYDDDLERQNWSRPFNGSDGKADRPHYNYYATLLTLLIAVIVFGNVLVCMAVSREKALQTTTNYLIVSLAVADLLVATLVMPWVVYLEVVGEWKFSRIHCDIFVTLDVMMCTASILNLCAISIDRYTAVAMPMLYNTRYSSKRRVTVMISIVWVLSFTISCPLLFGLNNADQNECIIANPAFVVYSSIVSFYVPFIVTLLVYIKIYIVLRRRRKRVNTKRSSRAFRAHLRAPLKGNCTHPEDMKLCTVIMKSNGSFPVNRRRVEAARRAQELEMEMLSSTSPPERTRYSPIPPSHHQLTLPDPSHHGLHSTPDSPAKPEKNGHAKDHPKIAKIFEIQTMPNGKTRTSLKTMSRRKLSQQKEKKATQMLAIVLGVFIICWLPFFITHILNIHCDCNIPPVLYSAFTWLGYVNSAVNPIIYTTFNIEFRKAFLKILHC

[3] = molecular target: T1, G-protein coupled bile acid receptor 1 (Homo sapiens) (UniProt Q8TDU6); experiment: (§2) Antagonist activity at Gs-coupled GPBAR1 (unknown origin) expressed in HEK293T cells assessed as reduction in histamine-induced inhibition of forskolin-stimulated cAMP accumulation preincubated for 10 to 15 followed by histamine addition for 10 mins and subsequent forskolin-stimulation by Glo-sensor assay; assay type: functional, cell-based
T1 sequence (whole entry): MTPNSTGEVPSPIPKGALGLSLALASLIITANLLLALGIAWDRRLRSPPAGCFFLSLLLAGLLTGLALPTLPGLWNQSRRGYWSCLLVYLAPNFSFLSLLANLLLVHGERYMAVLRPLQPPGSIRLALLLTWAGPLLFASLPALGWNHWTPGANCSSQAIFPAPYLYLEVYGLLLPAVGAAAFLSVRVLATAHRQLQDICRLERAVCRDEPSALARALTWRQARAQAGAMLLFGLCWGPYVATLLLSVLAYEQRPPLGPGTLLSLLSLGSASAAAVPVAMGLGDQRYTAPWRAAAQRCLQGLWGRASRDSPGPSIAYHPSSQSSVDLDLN

Mus musculus [4] = experiment: In vivo antagonist activity at H3R in 12 hrs fasted db/db-induced obese C57BL/6J mouse model assessed as increase in c-FOS expression in para-ventricular nucleus of hypothalamus at 20 mg/kg, ip measured after 90 mins by immunohistochemistry-based fluorescence assay; assay type: functional, organism-based
Mus musculus [5] = experiment: Anti-obesity activity in 16 hrs fasted db/db-induced obese C57BL/6J mouse model assessed as reduction in fasting blood glucose level at 20 mg/kg, po measured after 4 weeks; assay type: functional, organism-based
[6] = Tmax in C57BL/6J mouse serum assessed as 4-(2-Amino-8-methyl-5,6,7,8-tetrahydroquinazolin-4-yl)phenol level at 20 mg/kg, po by LC-MS/MS analysis; assay type: ADME, organism-based; conditions: in vivo; summary of the method: as §1
[7] = AUClast in C57BL/6J mouse brain at 20 mg/kg, po by LC-MS/MS analysis; assay type: ADME, organism-based; set-up: dose 20 mg/kg, route oral, time 0 - last
Summary of the method: (§3)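 Male C57BL/6J mice, 6-8 weeks, 20 ± 5 g, fasted overnight (12-16 h), n = 5 per time point. Single 20 mg/kg oral dose given by feeding needle as a 2.5 mg/mL suspension in 1% w/v gum acacia and water. Serum and brain (homogenized 1:6 w/v in PBS) sampled up to 24 h. Liquid-liquid extraction, then LC-MS/MS in positive MRM mode with phenacetin as internal standard. Linear range 0.25-200 ng/mL. Non-compartmental and compartmental analysis.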

[8] = molecular target: D(1A) dopamine receptor (Homo sapiens) (UniProt P21728); experiment: as §2, with “D1 receptor” for “GPBAR1”; assay type: functional, cell-based
Chain of D(1A) dopamine receptor (Homo sapiens) (P21728 whole entry): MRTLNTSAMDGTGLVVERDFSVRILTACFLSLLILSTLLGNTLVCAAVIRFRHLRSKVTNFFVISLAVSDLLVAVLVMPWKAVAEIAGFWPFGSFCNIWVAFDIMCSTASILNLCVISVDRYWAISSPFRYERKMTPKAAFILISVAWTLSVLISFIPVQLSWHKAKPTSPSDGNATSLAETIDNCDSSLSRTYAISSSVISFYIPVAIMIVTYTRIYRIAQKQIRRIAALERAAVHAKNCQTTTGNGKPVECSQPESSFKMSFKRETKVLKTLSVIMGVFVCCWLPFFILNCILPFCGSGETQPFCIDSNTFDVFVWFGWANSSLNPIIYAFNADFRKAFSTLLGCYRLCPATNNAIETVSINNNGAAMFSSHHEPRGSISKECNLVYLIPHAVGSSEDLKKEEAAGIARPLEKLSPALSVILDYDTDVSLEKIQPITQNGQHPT

[9] = molecular target: T2, 5-hydroxytryptamine receptor 2C (Homo sapiens) (UniProt P28335); experiment: Agonist activity at 5HT2CR (unknown origin) expressed in HEK293 cells harboring luc2P/NFAT-RE plasmid at 10 uM after 6 to 8 hrs by luciferase reporter gene assay; assay type: cell-based
T2 sequence (whole entry): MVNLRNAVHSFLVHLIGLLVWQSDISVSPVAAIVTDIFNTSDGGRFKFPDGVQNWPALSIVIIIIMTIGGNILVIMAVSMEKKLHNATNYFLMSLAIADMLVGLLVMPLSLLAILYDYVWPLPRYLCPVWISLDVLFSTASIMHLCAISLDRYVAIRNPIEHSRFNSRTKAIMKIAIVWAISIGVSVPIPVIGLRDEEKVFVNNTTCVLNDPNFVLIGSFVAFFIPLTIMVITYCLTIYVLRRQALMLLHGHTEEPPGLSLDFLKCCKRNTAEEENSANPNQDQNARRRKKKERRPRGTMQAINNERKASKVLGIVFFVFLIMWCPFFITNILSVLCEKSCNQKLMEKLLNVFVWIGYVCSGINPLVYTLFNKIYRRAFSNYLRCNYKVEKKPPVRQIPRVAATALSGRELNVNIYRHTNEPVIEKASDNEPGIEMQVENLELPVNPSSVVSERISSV
Summary of the method: (§4)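 NFAT-RE luciferase assay in HEK293T cells transiently co-transfected with luc2P/NFAT-RE plasmid and receptor plasmid. Cells plated in DMEM and incubated overnight at 37 °C, 5% CO₂. Compounds and reference ligands applied for 6-8 h. Luciferase read after adding Bright-Glo substrate (1 mg/ml final).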

[10] = AUClast in C57BL/6J mouse brain assessed as 4-(2-Amino-8-methyl-5,6,7,8-tetrahydroquinazolin-4-yl)phenol level at 20 mg/kg, po by LC-MS/MS analysis; assay type: ADME, organism-based; set-up: dose 20 mg/kg, time 0 - last, route oral; conditions: in vivo; summary of the method: as §3
[11] = molecular target: Histamine H4 receptor (Homo sapiens) (UniProt Q9H3N8); experiment: Agonist activity at recombinant human Gi-coupled H4 receptor expressed in HEK293T cells assessed as inhibition of forskolin-stimulated cAMP accumulation at 10 uM preincubated for 10 to 15 followed by forskolin-stimulation by Glo-sensor assay; assay type: functional, cell-based
Chain of Histamine H4 receptor (Homo sapiens) (Q9H3N8 whole entry): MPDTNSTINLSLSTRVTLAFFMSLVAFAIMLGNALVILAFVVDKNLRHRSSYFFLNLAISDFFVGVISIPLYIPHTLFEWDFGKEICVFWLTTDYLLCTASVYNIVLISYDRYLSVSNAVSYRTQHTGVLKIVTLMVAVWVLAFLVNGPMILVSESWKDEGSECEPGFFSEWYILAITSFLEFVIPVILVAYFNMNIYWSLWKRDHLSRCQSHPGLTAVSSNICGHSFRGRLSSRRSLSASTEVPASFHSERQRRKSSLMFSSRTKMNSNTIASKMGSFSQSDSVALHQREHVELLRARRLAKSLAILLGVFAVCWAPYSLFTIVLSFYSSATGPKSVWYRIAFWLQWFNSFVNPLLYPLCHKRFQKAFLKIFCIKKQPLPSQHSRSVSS

[12] = molecular target: T3, Muscarinic acetylcholine receptor M5 (Homo sapiens) (UniProt P08912); experiment: Antagonist activity at M5R (unknown origin) expressed in HEK293 cells harboring luc2P/NFAT-RE plasmid at 10 uM after 6 to 8 hrs by luciferase reporter gene assay; assay type: cell-based; summary of the method: as §4
T3 sequence (whole entry): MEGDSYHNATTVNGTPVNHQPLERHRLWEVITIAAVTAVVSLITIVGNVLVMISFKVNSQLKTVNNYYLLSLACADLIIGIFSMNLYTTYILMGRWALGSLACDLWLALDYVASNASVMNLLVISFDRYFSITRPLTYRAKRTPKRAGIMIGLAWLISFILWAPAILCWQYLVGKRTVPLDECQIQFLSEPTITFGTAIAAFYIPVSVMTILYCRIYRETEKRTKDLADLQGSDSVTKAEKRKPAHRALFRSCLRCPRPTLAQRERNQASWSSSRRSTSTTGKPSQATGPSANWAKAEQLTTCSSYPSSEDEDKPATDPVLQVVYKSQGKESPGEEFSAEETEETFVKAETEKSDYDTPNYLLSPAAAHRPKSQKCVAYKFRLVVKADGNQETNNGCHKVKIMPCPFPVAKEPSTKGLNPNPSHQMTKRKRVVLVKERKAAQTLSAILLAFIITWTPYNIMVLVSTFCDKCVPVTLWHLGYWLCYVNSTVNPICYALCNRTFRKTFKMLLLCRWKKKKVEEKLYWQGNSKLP

COc1ccc(-c2nc(N)nc3c2CCCC3C)cc1 (racemic)
half-life [1]: 1.1 h
inhibition [2]: inactive
inhibition [3]: inactive
Activity (Mus musculus [4]): Active
Activity (Mus musculus [5]): Active
Tmax [6]: 0.25 h
AUC(0-t) [7]: 310 ng·h/mL
inhibition [8]: inactive
inhibition [9]: inactive
AUClast [10]: 100.7 ng·h/mL
Activity [11]: inactive
inhibition [12]: inactive
